Data as given in ChEMBL document CHEMBL1949521, “Discovery of CC-930, an orally active anti-fibrotic JNK inhibitor” (Bioorg Med Chem Lett, 2012).

What was measured:
[1] = AUC in dog at 1 mg/kg, iv; assay type: ADME, organism-based, Canis lupus familiaris, Plasma; design: dose 1 mg/kg, route intravenous; conditions: plasma
[2] = Oral bioavailability in cynomolgus monkey at 10 mg/kg; assay type: ADME, organism-based, Macaca fascicularis; conditions: in vivo
Method in brief: (§1)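 Oral dose of 10 mg/kg given as a suspension in aqueous 0.5% CMC/0.25% Tween 80. Plasma AUC, Cmax and Tmax were taken from the oral arm. Bioavailability was derived against the intravenous arm in the same species.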

[3] = target: Mitogen-activated protein kinase 8 (Homo sapiens, UniProt P45983); assay: Inhibition of hexa-His-tagged JNK1 expressed in baculoviral system using GST-tagged c-Jun as substrate preincubated for 15 mins prior ATP addition measured after 60 mins by scintillation counting
Chain of Mitogen-activated protein kinase 8 (P45983 whole entry): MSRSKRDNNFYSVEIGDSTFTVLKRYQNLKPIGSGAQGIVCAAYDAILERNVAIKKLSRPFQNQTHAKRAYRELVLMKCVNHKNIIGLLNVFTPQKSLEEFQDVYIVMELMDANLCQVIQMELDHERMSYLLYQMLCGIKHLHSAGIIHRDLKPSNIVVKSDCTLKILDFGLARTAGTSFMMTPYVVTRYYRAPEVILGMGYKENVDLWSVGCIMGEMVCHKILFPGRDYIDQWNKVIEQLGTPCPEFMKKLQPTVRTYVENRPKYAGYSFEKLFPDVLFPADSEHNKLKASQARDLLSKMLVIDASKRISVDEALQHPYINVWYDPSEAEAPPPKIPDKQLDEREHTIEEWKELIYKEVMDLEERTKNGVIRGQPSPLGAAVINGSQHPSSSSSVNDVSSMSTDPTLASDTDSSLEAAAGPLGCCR

[4] = Tmax in dog at 10 mg/kg, po; assay type: ADME, organism-based, Canis lupus familiaris; design: dose 10 mg/kg, route oral; conditions: in vivo; method in brief: as §1
[5] = AUC in dog at 10 mg/kg, po; assay type: ADME, organism-based, Canis lupus familiaris, Plasma; design: dose 10 mg/kg, route oral; conditions: plasma; method in brief: as §1
[6] = Mean residence time in dog at 1 mg/kg, iv; assay type: ADME, organism-based, Canis lupus familiaris; design: dose 1 mg/kg, route intravenous; conditions: in vivo
[7] = target: Mitogen-activated protein kinase 10 (Homo sapiens, UniProt P53779); assay: Inhibition of hexa-His-tagged JNK3 expressed in baculoviral system using GST-tagged cJun as substrate preincubated for 15 mins prior ATP addition measured after 60 mins by scintillation counting
Chain of Mitogen-activated protein kinase 10 (P53779 whole entry): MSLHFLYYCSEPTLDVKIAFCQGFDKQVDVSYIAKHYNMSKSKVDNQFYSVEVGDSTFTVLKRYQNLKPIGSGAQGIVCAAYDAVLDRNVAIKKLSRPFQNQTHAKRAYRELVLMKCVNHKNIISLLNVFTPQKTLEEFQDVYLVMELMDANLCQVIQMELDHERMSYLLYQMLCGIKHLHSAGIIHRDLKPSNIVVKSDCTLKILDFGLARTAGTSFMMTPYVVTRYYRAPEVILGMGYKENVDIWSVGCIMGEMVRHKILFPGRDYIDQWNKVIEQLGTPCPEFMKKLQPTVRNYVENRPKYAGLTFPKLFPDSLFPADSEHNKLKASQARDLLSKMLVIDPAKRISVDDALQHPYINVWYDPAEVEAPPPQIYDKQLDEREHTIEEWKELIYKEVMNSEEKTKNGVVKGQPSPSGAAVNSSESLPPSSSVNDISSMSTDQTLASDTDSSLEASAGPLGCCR

[8] = target: Mitogen-activated protein kinase 14 (Homo sapiens, UniProt Q16539); assay: Inhibition of p38alpha using myelin basic protein as substrate preincubated for 15 mins prior ATP addition measured after 60 mins by scintillation counting
Chain of Mitogen-activated protein kinase 14 (Q16539 whole entry): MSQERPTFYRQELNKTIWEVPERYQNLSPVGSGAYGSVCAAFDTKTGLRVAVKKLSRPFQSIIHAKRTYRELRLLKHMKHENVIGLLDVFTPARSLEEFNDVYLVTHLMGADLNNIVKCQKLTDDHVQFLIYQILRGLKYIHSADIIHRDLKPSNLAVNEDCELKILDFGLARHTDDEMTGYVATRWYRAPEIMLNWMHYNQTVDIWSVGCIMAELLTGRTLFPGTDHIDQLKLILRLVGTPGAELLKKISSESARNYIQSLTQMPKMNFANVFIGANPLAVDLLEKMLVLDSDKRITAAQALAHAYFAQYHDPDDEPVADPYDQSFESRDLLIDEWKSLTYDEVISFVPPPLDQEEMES

[9] = AUC in rat at 2 mg/kg, iv; assay type: ADME, organism-based; design: dose 2 mg/kg, route intravenous; conditions: plasma
Method in brief: (§2)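 Rats dosed intravenously at 2 mg/kg in a solution of 5% DMA and 30% PEG 400.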

[10] = Oral bioavailability in rat at 10 mg/kg; assay type: ADME, organism-based; conditions: in vivo; method in brief: as §1
[11] = Cmax in dog at 10 mg/kg, po; assay type: ADME, organism-based, Canis lupus familiaris; design: dose 10 mg/kg, route oral; conditions: in vivo; method in brief: as §1
[12] = Oral bioavailability in rat; assay type: ADME, organism-based; conditions: in vivo
[13] = Tmax in cynomolgus monkey at 10 mg/kg, po; assay type: ADME, organism-based, Macaca fascicularis; design: dose 10 mg/kg, route oral; conditions: in vivo; method in brief: as §1
[14] = Volume of distribution at steady state in cynomolgus monkey at 1 mg/kg, iv; assay type: ADME, organism-based, Macaca fascicularis; design: dose 1 mg/kg, route intravenous; conditions: in vivo, read-out: Vdss
Method in brief: (§3)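 Intravenous dose of 1 mg/kg given to monkeys in a solution of 5% DMA and 95% isotonic citrate buffer (50 mM, pH 5.0).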

[15] = target: c-Jun N-terminal kinase, JNK (Homo sapiens, UniProt P45983+P53779+P45984); assay: Inhibition of JNK-mediated GST tagged c-Jun phosphorylation in human Jurkat T cells compound treated for 30 mins prior anisomycin stimulation measured after 40 mins by fluorescence spectrophotometry; assay type: cell-based
[16] = Clearance in cynomolgus monkey at 1 mg/kg, iv; assay type: ADME, organism-based, Macaca fascicularis; design: dose 1 mg/kg, route intravenous; conditions: in vivo; method in brief: as §3
[17] = Volume of distribution at steady state in dog at 1 mg/kg, iv; assay type: ADME, organism-based, Canis lupus familiaris; design: dose 1 mg/kg, route intravenous; conditions: in vivo, read-out: Vdss
[18] = Clearance in rat at 2 mg/kg, iv; assay type: ADME, organism-based; design: dose 2 mg/kg, route intravenous; conditions: in vivo; method in brief: as §2
[19] = AUC in cynomolgus monkey at 10 mg/kg, po; assay type: ADME, organism-based, Macaca fascicularis; design: dose 10 mg/kg, route oral; conditions: plasma; method in brief: as §1
[20] = Mean residence time in cynomolgus monkey at 1 mg/kg, iv; assay type: ADME, organism-based, Macaca fascicularis; design: dose 1 mg/kg, route intravenous; conditions: in vivo; method in brief: as §3
[21] = Oral bioavailability in dog at 10 mg/kg; assay type: ADME, organism-based, Canis lupus familiaris; conditions: in vivo; method in brief: as §1
[22] = Mean residence time in rat at 2 mg/kg, iv; assay type: ADME, organism-based; design: dose 2 mg/kg, route intravenous; conditions: in vivo; method in brief: as §2
[23] = Cmax in rat at 10 mg/kg, po; assay type: ADME, organism-based; design: dose 10 mg/kg, route oral; conditions: in vivo; method in brief: as §1
[24] = Cmax in cynomolgus monkey at 10 mg/kg, po; assay type: ADME, organism-based, Macaca fascicularis; design: dose 10 mg/kg, route oral; conditions: in vivo; method in brief: as §1
[25] = AUC in rat at 10 mg/kg, po; assay type: ADME, organism-based; design: dose 10 mg/kg, route oral; conditions: plasma; method in brief: as §1
[26] = AUC in cynomolgus monkey at 1 mg/kg, iv; assay type: ADME, organism-based, Macaca fascicularis; design: dose 1 mg/kg, route intravenous; conditions: plasma; method in brief: as §3
[27] = Tmax in rat at 10 mg/kg, po; assay type: ADME, organism-based; design: dose 10 mg/kg, route oral; conditions: in vivo; method in brief: as §1
[28] = target: Mitogen-activated protein kinase 9 (Homo sapiens, UniProt P45984); assay: Inhibition of hexa-His-tagged JNK2 expressed in baculoviral system using GST-tagged cJun as substrate preincubated for 15 mins prior ATP addition measured after 60 mins by scintillation counting
Chain of Mitogen-activated protein kinase 9 (P45984 whole entry): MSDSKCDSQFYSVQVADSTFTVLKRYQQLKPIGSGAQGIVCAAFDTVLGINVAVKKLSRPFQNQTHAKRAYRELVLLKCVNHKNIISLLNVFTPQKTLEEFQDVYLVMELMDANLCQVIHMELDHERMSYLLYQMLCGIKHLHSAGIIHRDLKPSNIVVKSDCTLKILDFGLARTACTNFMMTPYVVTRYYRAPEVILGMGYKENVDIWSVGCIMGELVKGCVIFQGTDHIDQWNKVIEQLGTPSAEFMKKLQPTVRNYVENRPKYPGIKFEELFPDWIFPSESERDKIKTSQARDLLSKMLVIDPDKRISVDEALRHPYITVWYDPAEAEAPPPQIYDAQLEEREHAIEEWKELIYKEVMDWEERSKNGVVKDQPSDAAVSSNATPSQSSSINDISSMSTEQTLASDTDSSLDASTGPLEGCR

[29] = Volume of distribution at steady state in rat at 2 mg/kg, iv; assay type: ADME, organism-based; design: dose 2 mg/kg, route intravenous; conditions: in vivo, read-out: Vdss; method in brief: as §2
[30] = Clearance in dog at 1 mg/kg, iv; assay type: ADME, organism-based, Canis lupus familiaris; design: dose 1 mg/kg, route intravenous; conditions: in vivo
[31] = AUC in po dosed rat; assay type: ADME, organism-based; conditions: plasma
Rattus norvegicus = assay: Antiinflammatory activity in CD rat assessed as inhibition of LPS-stimulated TNFalpha production at 30 mg/kg, po administered 1 hr prior LPS challenge measured after 90 mins by ELISA; assay type: functional
Method in brief: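 Acute PK-PD model in rats: compound given by oral gavage at 10 or 30 mg/kg, then lipopolysaccharide injected, and plasma TNF-alpha release measured.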

CNC(=O)[C@H]1CC[C@H](Nc2ncc3nc(Nc4c(F)cc(F)cc4F)n([C@H]4CCOC4)c3n2)CC1
AUC [1]: 1.4 µM·h | bioavailability [2]: 48% | IC50 [3]: 51 nM | Tmax [4]: 40.2 min | AUC [5]: 3.3 µM·h | MRT [6]: 60 min | IC50 [7]: 7 nM | IC50 [8]: 4200 nM | AUC [9]: 1.8 µM·h | bioavailability [10]: 33% | Cmax [11]: 860 nM | bioavailability [12]: 33% | Tmax [13]: 49.8 min | Vd [14]: 0.8 L/kg | IC50 [15]: 91 nM | clearance [16]: 7.1 mL/min/kg | Vd [17]: 1.4 L/kg | clearance [18]: 39 mL/min/kg | AUC [19]: 23 µM·h | MRT [20]: 108 min | bioavailability [21]: 24% | MRT [22]: 66 min | Cmax [23]: 1200 nM | Cmax [24]: 11000 nM | AUC [25]: 2.9 µM·h | AUC [26]: 4.7 µM·h | Tmax [27]: 42 min | IC50 [28]: 10 nM | Vd [29]: 2.5 L/kg | clearance [30]: 24 mL/min/kg

CC(C)Nc1ncc2nc(Nc3c(F)cc(F)cc3F)n([C@H]3CC[C@@H](C(=O)NC4CC4)CC3)c2n1
IC50 [3]: 79 nM | IC50 [8]: 6200 nM | bioavailability [12]: 42% | IC50 [15]: 200 nM | clearance [18]: 31 mL/min/kg | AUC [31]: 4.7 µM·h | bioavailability [21]: 20% | inhibition in vivo at 30 mg/kg (Rattus norvegicus): 92%

O[C@H]1CC[C@H](Nc2ncc3nc(Nc4c(F)cc(F)cc4F)n([C@@H]4CCOC4)c3n2)CC1
IC50 [8]: > 3000 nM

CC(C)Nc1ncc2nc(Nc3c(F)cc(F)cc3F)n([C@H]3CC[C@@H](C(N)=O)CC3)c2n1
IC50 [3]: 120 nM | IC50 [8]: 160 nM | bioavailability [12]: 32% | IC50 [15]: 200 nM | clearance [18]: 25 mL/min/kg | AUC [31]: 5 µM·h | inhibition in vivo at 30 mg/kg (Rattus norvegicus): 96%
